Experimental findings from ChEMBL document CHEMBL4619820, “Development of Novel AKR1C3 Inhibitors as New Potential Treatment for Castration-Resistant Prostate Cancer” (J Med Chem, 2020) are described below.

Experiment [1] deals with T1, Aldo-keto reductase family 1 member C3 (Homo sapiens) (UniProt P42330).
T1 sequence (whole entry): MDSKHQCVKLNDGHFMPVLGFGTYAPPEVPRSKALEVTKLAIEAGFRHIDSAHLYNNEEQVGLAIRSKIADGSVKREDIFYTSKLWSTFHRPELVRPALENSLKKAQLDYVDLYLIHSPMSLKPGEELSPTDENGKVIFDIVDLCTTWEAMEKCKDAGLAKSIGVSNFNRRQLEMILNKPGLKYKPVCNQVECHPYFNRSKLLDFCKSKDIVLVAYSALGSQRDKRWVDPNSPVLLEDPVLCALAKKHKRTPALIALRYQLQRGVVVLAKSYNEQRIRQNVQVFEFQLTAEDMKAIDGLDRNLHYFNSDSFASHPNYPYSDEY
The experiment can be described thus: Inhibition of AKR1C3 in human 22Rv1 cells assessed as induction of ROS generation at 10 uM by DCFH-DA dye based flow cytometric analysis. Format: cell-based. The following applies: CWR22R. In outline: (§1)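 22Rv1 cells exposed 3 h to 10 μM inhibitor and/or abiraterone, or 50 μM enzalutamide; intracellular ROS by flow cytometry as DCF-positive cells, percent of vehicle control.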
For orientation: In flow cytometry, cells or beads pass a laser one at a time.

Experiment [2] deals with T1, Aldo-keto reductase family 1 member C3 (Homo sapiens). The experiment in a line: Inhibition of AKR1C3 in human 22Rv1 cells assessed as as reduction in AR nuclear translocation at 10 pre-incubated for 2 hrs before 4AD addition for 24 hrs by Western blot analysis. The class given is cell-based. The following applies: CWR22R. In outline:
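22Rv1 cells pretreated 2 h with or without 10 μM inhibitor, then exposed 24 h to 10 nM 4AD; nuclear AR measured by Western blot of cell extracts, normalized to Lamin A+C, as percent of control.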
On the technique in general: A western blot detects proteins with antibodies after separation by electrophoresis.

Experiment [3] has the same target. The experiment can be described thus: Inhibition of AKR1C3 in human 22Rv1 cells assessed as potentiation of enzalutamide-induced of ROS generation at 10 uM by DCFH-DA dye based flow cytometric analysis. Format: cell-based. The following applies: CWR22R. In outline:
as §1

For experiment [4] the target is unchanged. The experiment in a line: Inhibition of AKR1C3 in human 22Rv1 cells assessed as potentiation of abiraterone-induced apoptosis by measuring increase in Bax level at 10 uM pre-incubated for 2 hrs before addition of pregnenolone for 24 hrs by Western blot analysis. Format: cell-based. The following applies: CWR22R.
The target is the same in experiment [5]. The experiment in a line: Inhibition of AKR1C3 in human 22Rv1 cells assessed as potentiation of abiraterone-induced apoptosis by measuring increase in cleaved PARP level at 10 uM pre-incubated for 2 hrs before addition of pregnenolone for 24 hrs by Western blot analysis. Format: cell-based. The following applies: CWR22R.
Experiment [6] concerns CWR22R. The experiment can be described thus: Effect on steroid 5alpha-reductase in human 22Rv1 cells assessed as effect on metabolism of 4AD into testosterone at 10 to 20 uM pre-incubated for 2 hrs before 4AD addition for 24 hrs by EIA. The class given is cell-based. In outline:
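22Rv1 cells pretreated 2 h with or without 2 μM finasteride and/or inhibitor, then cultured 24 h with 100 nM 4AD; testosterone in cell extracts quantified by EIA and expressed as percent of finasteride-free control.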

In experiment [7] the target is T1, Aldo-keto reductase family 1 member C3 (Homo sapiens). The experiment in a line: Inhibition of AKR1C3 in human 22Rv1 cells assessed as potentiation of abiraterone-induced of ROS generation at 10 uM by DCFH-DA dye based flow cytometric analysis. The class given is cell-based. The following applies: CWR22R. In outline:
as §1

For experiment [8] the target is unchanged. The experiment can be described thus: Inhibition of AKR1C3 in human 22Rv1 cells assessed as as reduction in AR mRNA expression at 10 to 20 uM pre-incubated for 2 hrs before pregnenolone stimulation for 24 hrs by RT-qPCR analysis. The class given is cell-based. The following applies: CWR22R. An outline of the steps:
(§2)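 22Rv1 cells pretreated 2 h with test agents, then stimulated 24 h with 20 nM pregnenolone; AR, TMPRSS2 and PSA mRNA measured by RT-qPCR, given as ratio to pregnenolone-free control.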
For orientation: Quantitative PCR measures a nucleic acid by following its amplification.

For experiment [9], the system named is CWR22R. The experiment in a line: Inhibition of pregnenolone-induced cell cell cycle changes in human 22Rv1 cells assessed as increase in G0/GG1 phase accumulation at 10 uM pre-incubated for 2 hrs before pregnenolone stimulation for 24 hrs by propidium iodide staining based flow cytometry. Format: functional. In outline:
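Cell cycle in 22Rv1: 2 h pretreatment with or without 10 μM inhibitor, then 24 h with 20 nM pregnenolone; G0/G1, S and G2/M fractions determined by flow cytometry.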

Experiment [10] deals with CWR22R. The experiment can be described thus: Induction of apoptosis in human 22Rv1 cells assessed as increase in cleaved caspase-3 level at 10 uM pre-incubated for 2 hrs before addition of pregnenolone for 24 hrs by Western blot analysis. The class given is functional, cell-based. An outline of the steps:
(§3)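 Apoptotic markers in 22Rv1: 2 h pretreatment with or without 10 μM inhibitor and/or 50 μM enzalutamide, then 24 h 20 nM pregnenolone; Bax/Bcl-2 ratio as percent of control; cleaved caspase-3 also by immunofluorescence with DAPI.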

For experiment [11], the target named is T1, Aldo-keto reductase family 1 member C3 (Homo sapiens). The experiment in a line: Inhibition of AKR1C3 in human 22Rv1 cells assessed as potentiation of abiraterone-induced apoptosis by measuring increase in cleaved caspase-3 level at 10 uM pre-incubated for 2 hrs before addition of pregnenolone for 24 hrs by Western blot analysis. The class given is cell-based. The following applies: CWR22R.

The target is the same in experiment [12]. The experiment can be described thus: Inhibition of AKR1C3 in human 22Rv1 cells assessed as potentiation of abiraterone-induced apoptosis by measuring reduction in BCl2 level at 10 uM pre-incubated for 2 hrs before addition of pregnenolone for 24 hrs by Western blot analysis. Format: cell-based. The following applies: CWR22R.
A further experiment concerns LNCaP. The experiment can be described thus: Inhibition of pregnenolone-induced cell proliferation of human LNCAP cells at 10 to 20 uM incubated for 72 hrs by alamar blue assay. The class given is functional, cell-based. In outline: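 LNCaP and androgen-low-sensitive LNCaP-E9 cells pretreated 2 h with inhibitor, then 72 h with 20 nM pregnenolone; viable cells expressed as percent of untreated LNCaP control.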

Experiment [13] concerns CWR22R. The experiment can be described thus: Induction of apoptosis in human 22Rv1 cells assessed as increase in cleaved PARP level at 10 uM pre-incubated for 2 hrs before addition of pregnenolone for 24 hrs by Western blot analysis. Format: functional, cell-based. In outline: as §3
Experiment [14] deals with T1, Aldo-keto reductase family 1 member C3 (Homo sapiens). The experiment in a line: Inhibition of AKR1C3 in human 22Rv1 cells assessed as as reduction in AR nuclear translocation at 10 to 20 uM pre-incubated for 2 hrs in absence of finasteride by Western blot analysis. The class given is cell-based. The following applies: CWR22R.
The target is the same in experiment [15]. The experiment can be described thus: Inhibition of AKR1C3 in human 22Rv1 cells assessed as as reduction in PSA mRNA expression at 10 to 20 uM pre-incubated for 2 hrs before pregnenolone stimulation for 24 hrs by RT-qPCR analysis. The class given is cell-based. The following applies: CWR22R. In outline: as §2
The target is the same in experiment [16]. The experiment in a line: Inhibition of AKR1C3 in human 22Rv1 cells assessed as potentiation of enzalutamide-induced apoptosis by measuring increase in cleaved caspase-3 level at 10 uM pre-incubated for 2 hrs before addition of pregnenolone for 24 hrs by Western blot analysis. The following applies: CWR22R. The class given is cell-based. In outline: as §3

For experiment [17] the target is unchanged. The experiment can be described thus: Inhibition of AKR1C3 in human 22Rv1 cells assessed as potentiation of enzalutamide-induced apoptosis by measuring increase in Bax level at 10 uM pre-incubated for 2 hrs before addition of pregnenolone for 24 hrs by Western blot analysis. The following applies: CWR22R. The class given is cell-based. An outline of the steps: as §3

Experiment [18] relates to CWR22R. The experiment in a line: Inhibition of pregnenolone-induced cell proliferation of human 22Rv1 cells at 10 to 20 uM pre-incubated for 2 hrs before pregnenolone stimulation for 72 hrs by alamar blue assay. Format: functional, cell-based. In outline:
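22Rv1 cells (AKR1C3- and AR-expressing) pretreated 2 h with agents, then cultured 72 h with 20 nM pregnenolone; viable cell number given as percent of pregnenolone-free control.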

The next experiment deals with PC-3. The experiment in a line: Inhibition of cell proliferation of human PC3 cells at 10 to 20 uM incubated for 72 hrs by alamar blue assay. The class given is functional, cell-based. In outline:
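PC3 cells (AKR1C3-positive, AR-negative) grown 72 h with or without inhibitor; growth curves of viable cell number compared with inhibitor-free cells.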

The subject of experiment [19] is CWR22R. The experiment in a line: Induction of apoptosis in human 22Rv1 cells assessed as increase in DNA fragmentation at 10 uM pre-incubated for 2 hrs before addition of pregnenolone for 24 hrs by ethidium bromide staining based DNA agarose gel electrophores method. Format: functional, cell-based.

Activity calls are given as the source filed them. No cut-off for these calls is given here.

Take `N=c1oc2c(O)cccc2cc1C(=O)Nc1ccc(F)cc1`: the inhibition entry in experiment [1], in experiment [2], in experiment [3], in experiment [4], in experiment [5] and in experiment [7] was “Active” each time. Further, the inhibition entry (in experiment [8]; in the experiment on CWR22R [9]; in experiment [11]; in experiment [12]; with LNCaP; in [14]) was “Active” throughout. In addition, the inhibition entry (in experiment [15]; in [16]; in [17]; in the experiment on CWR22R [18]; with PC-3) was “Active” each time. Also, the result in the experiment with CWR22R [6] was inactive. Also, the result in the experiment with CWR22R [10], in the experiment on CWR22R [13] and in the experiment on CWR22R [19] was Active.
`Cc1ccc(NC(=O)c2cc3cccc(O)c3oc2=N)cc1`: the inhibition entry in experiment [1], in experiment [2], in [3], in experiment [4], in experiment [5] and in experiment [7] was “Active” each time. In addition, the inhibition entry (in [8]; in the experiment with CWR22R [9]; in experiment [11]; in experiment [12]; with LNCaP; in experiment [14]) was “Active” throughout. In addition, the inhibition entry (in [15]; in experiment [16]; in [17]; in the experiment on CWR22R [18]; in the experiment on PC-3) was “Active” in each case. Further, in the experiment on CWR22R [6], the result was inactive. Besides, the result with CWR22R [10], in the experiment on CWR22R [13] and in the experiment with CWR22R [19] was Active.
